Test results published in PubChem BioAssay AID617 (SRMLSC, 2007).

tested on: E. coli BW25113 ΔtolC growth inhibition, OD615; assay: E. coli ΔtolC antibacterial growth inhibition – strain BW25113 ΔtolC::kan, dose response (AID 617)
Method in brief: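 Material: E. coli BW25113 ΔtolC::kan bacteria; input: inoculum from 1:1000-diluted 1.5 h subculture; medium: kanamycin-containing LB broth, 50 µg/mL; dosing: compounds in serially diluted dose-response series; incubation: 20 h exposure at 37 °C; measured by: absorbance at 615 nm; control set: chloramphenicol control, 30 µM final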

Row | SMILES | IC50 [µM]
1 | N#Cc1nc(COc2ccc(F)cc2)oc1N1CCN(Cc2ccccc2)CC1 | 14.4
2 | Clc1ccc2[nH]c3c(c2c1)CCc1cn[nH]c1-3 | 6.49
3 | COC(=O)c1sccc1NC(=O)c1cc2c(s1)CCCC2 | 4.95
4 | COc1ccccc1-c1nnc2sc(COc3ccc(Cl)cc3)nn12 | 16.4
5 | CC(C)c1ccc(OCc2ccc(C(=O)N3CCN(c4ccccn4)CC3)cc2)cc1 | 8.11
6 | Cc1ccc(C)c(SCC(=O)Nc2nnc(-c3ccccc3)o2)c1 | 4.69
7 | Cc1nc(N2CCN(c3ccccc3)CC2)nc2c1C(=O)CCC2 | 26.6
8 | c1ccc(-n2nnnc2Oc2cccc3cccnc23)cc1 | 7.65
9 | N=C(N)c1c(O)n(C2CCCCC2)c(=O)n(C2CCCCC2)c1=O | 5.79
10 | O=C1c2ccccc2C(=O)N1CCC(c1ccc(F)cc1)c1ccco1 (centres undefined) | 13.4
11 | O=C(Nc1nc2ccccc2s1)C1CCCN1S(=O)(=O)c1ccc(Cl)cc1 (centres undefined) | 8.91
12 | CC(C)(C)C1CCC2(CC1)C(C#N)=C(SCC(=O)NC1CCCCC1)NC(=O)C2C#N (centres undefined) | 6.1
13 | Cc1ccccc1OCCCCc1c(C)n[nH]c1C | 3.74
14 | O=C(CSc1nc(O)c(C2CCCCC2)c(=O)[nH]1)Nc1ccc(Cl)cc1 | 8.66
15 | Cc1ccc(OCc2nc(C#N)c(NCc3ccc4c(c3)OCO4)o2)cc1 | 6.03
16 | Cc1cccc(N(C)C(=O)c2cc3cc4ccc(C)cc4nc3o2)c1 | 23.9
17 | N#Cc1nc(COc2ccc(Cl)cc2)oc1N1CCCCCC1 | 8.68
18 | O=C(Nc1cccc(C(F)(F)F)c1)N1CCC(c2nc(-c3ccc(F)cc3)no2)CC1 | 3.75
19 | OC(COc1ccc(Cl)c2ccccc12)CN1CCN(c2ccccn2)CC1 (centres undefined) | 11.6
20 | Cc1ccc2c(c1)NC(=O)C(CC(=O)NCCCN1CCN(c3cc(Cl)ccc3C)CC1)O2 (centres undefined) | 2.67
21 | CC1(C)Cc2c(c(N3CCCC3)nc3sc4c(N5CCN(CCO)CC5)ncnc4c23)CO1 | 18.1
22 | CCOc1ccc2nc(NC(=O)C(CC)Sc3nc(C)cc(=O)[nH]3)sc2c1 (centres undefined) | 12.1
23 | CCOC(=O)c1cnc(-n2nc(C)cc2C)nc1NC(C)c1ccccc1 (centres undefined) | 2.76
24 | Cc1cccc(NC(=O)CSc2nnc(-c3cc(C)n(-c4ccccc4)c3C)o2)c1C | 14
25 | O=C(COc1ccccc1Br)c1ccc(O)cc1O | 13.1
26 | Cc1ccc(NC(=O)c2nnn(-c3cc(C)cc(C)c3)c2N)cc1 | 21.9
27 | Cc1cc(N2CCN(c3ccccc3)CC2)nc(-c2ccccc2)n1 | 14.3

Row | SMILES | IC50 [µM]
28 | Cc1ccc(C2C(S(C)(=O)=O)=C(O)C(=O)N2c2ccccc2)cc1 (centres undefined) (tested in a mixture with another compound) | 4.81
29 | COc1ccc(C(C(O)C(=O)c2c[nH]c3ccccc23)N2CCN(c3ccc(OC)cc3)CC2)cc1 (centres undefined) | 11.3
30 | Cc1cc(Nc2ccccc2)n(-c2nc3ccccc3[nH]2)n1 | 4.9
31 | O=S(=O)(Nc1nc2ccccc2nc1NCc1ccco1)c1ccc(Cl)cc1 | 4.77
32 | Cc1ccc(C(c2nnnn2CCc2ccccc2)N2CCSCC2)cc1 (centres undefined) | 30.9
33 | COc1ccccc1-c1cc(C(=O)NCc2ccc(F)cc2)no1 | 9.85
34 | CN(C)[C@@H]1C(=O)C(C(N)=O)=C(O)[C@@]2(O)C(=O)C3=C(O)c4c(O)ccc(Cl)c4[C@@H](O)[C@H]3C[C@@H]12 | < 0.2
35 | COc1ccc(NC(=O)N(C2CCCCC2)C(C)c2ccco2)c(OC)c1 (centres undefined) | 15
36 | O=C(CSc1n[nH]c(-c2ccco2)n1)N1c2ccccc2Sc2ccccc21 | 9.51
37 | O=C(Nc1ccc(N2CCN(C(=O)c3ccco3)CC2)c(Cl)c1)c1c(F)c(F)c(F)c(F)c1F | 3.96
38 | CCOC(=O)CSC1=C(C#N)C(c2ccco2)C(C(=O)Nc2cccc(C(F)(F)F)c2)=C(C)N1 (centres undefined) | 9.34
39 | CCOc1ccc(N(CC(=O)Nc2ccc(C)c(C)c2)S(=O)(=O)c2c(C)noc2C)cc1 | 15.5
40 | COc1ccc(CNc2nc3c(c(=O)n(Cc4ccc(F)cc4)c(=O)n3C)n2C)cc1 | 22.5
41 | CC1CCN(S(=O)(=O)c2ccc(Cl)cc2Br)CC1 | 17.5
42 | CN(Cc1ccccc1)c1ncnc2c1cnn2-c1ccccc1 | 12.7
43 | CC1Cc2cc(-c3csc(NC(=O)Cc4cccs4)n3)ccc2N1S(C)(=O)=O (centres undefined) | 15.3
44 | CCOC(=O)c1cc2cc(-c3c(C(=O)OCC)oc4cc(O)cc(O)c4c3=O)ccc2o1 | 7.59
45 | CCOc1cc(S(=O)(=O)n2cc(-c3ccc(F)cc3)c(N)n2)cc(OCC)c1OCC | 21
46 | COc1cccc(-c2nnc(NC(=O)c3ccc(S(=O)(=O)N(CC(C)C)CC(C)C)cc3)o2)c1 | 0.91
47 | Cc1ccc(Cl)cc1N1CCN(C(=O)COc2ccc(S(=O)(=O)NC(C)C)cc2)CC1 | 10.6
48 | CC(C)(C)NC(=O)C(c1ccco1)N(C(=O)Cn1nnc(-c2ccc(F)cc2)n1)c1cccc(F)c1 (centres undefined) | 20.9
49 | c1ccc(Nc2nc(-c3cccs3)cs2)nc1 | 12.9
50 | CCOc1cc(S(=O)(=O)N2CCN(Cc3ccccc3)CC2)ccc1Br | 19.3
51 | CCOC(=O)c1cnn(-c2nc3sc4c(c3c(=O)[nH]2)CCCC4)c1N | 0.28
52 | CCCCOn1c(C)c(C(=O)OCC)c2c3nonc3ccc21 | 18.4
53 | CCCc1cc(C(=O)N2CCN(c3ccccc3C)CC2)cs1 | 8.52
54 | COc1nnc(-c2ccc(N3CCCCC3)c(N)c2)c2ccccc12 | 11.9
